Most compounds without a hit are left out; they make up all but 1.9% or so of the library.
Calb FLC: affects C. albicans growth with fluconazole | C. albicans CaCi-2 (fluconazole-resistant clinical isolate) + fluconazole, Alamar Blue growth, 48 h | growth inhibition, % (no concentration beside the values) | 300,000 tested, 0.57% active | AID 1979;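 active = growth inhibition above about 58% in most replicates, limit read from the data, passing the limit was not always enough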;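 also: all wells also contain fluconazole at 8 µg/ml as a sub-toxic cotreatment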
HIF act: HIF pathway transcriptional activation | U2OS HRE-luciferase reporter, luminescence; normalized: DMSO 0%, desferrioxamine 100% | activation, % at 7.5 µM (by protocol) | 300,000 tested, 0.32% active;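 active = mean activation of at least 10% of the iron chelator positive control signal, with at least half of replicates also reaching 10%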
GAA850 FXN act: frataxin GAA850 promoter activation; activation, % at 6 µM; AID 540364; HEK293 lucGAA850 FXN promoter luciferase reporter, 24 h; percent of 10 µM SAHA response; 360,000 tested, 0.56% active;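 active = activation above the average of all compounds screened plus 3 SD, cutoff fixed separately per campaign, cut at about 7.5% in these data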
procasp7 counter: counter-screen: procaspase-7 (human) activation | activation, % at 8.5 µM | 330,000 tested, 0.093% active | recombinant procaspase-7, Ac-DEVD-pNA absorbance 405 nm; D23A/D198A/D206A triple mutant, cannot self-cleave; scale: DMSO 0, 5 µM enzyme 100 | AID 463210 | P55210;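 active = percent activation above the screen-wide mean plus 3 SD, cut at about 25% in these data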
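Detection: p-Nitroaniline absorbance at 405 nm, read at 0 and 120 min; system: Uncleavable procaspase-7 mutant enzyme; evaluation: % activation from two-timepoint absorbance difference, scaled to controls; times: 1 h enzyme–compound preincubation and 2 h substrate reaction, both 25 °C; buffer or medium: Zinc-free HEPES pH 7.4 with 300 mM NaCl, 0.01% Triton X-100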
Neddyl block: cullin neddylation inhibition; 360,000 tested, 0.58% active; AID 651699; inhibition, % at 25 µM; TR-FRET cullin neddylation, biochemical; P61081+Q13564; in the data active = inhibition above about 36%
Target sequence (P61081 whole entry, looked up): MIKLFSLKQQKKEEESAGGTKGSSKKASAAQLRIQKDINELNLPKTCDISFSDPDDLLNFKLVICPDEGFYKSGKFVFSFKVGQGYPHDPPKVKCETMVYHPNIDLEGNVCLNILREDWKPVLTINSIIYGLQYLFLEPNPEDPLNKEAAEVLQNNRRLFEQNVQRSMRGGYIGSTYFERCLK
Target sequence (Q13564 whole entry, looked up): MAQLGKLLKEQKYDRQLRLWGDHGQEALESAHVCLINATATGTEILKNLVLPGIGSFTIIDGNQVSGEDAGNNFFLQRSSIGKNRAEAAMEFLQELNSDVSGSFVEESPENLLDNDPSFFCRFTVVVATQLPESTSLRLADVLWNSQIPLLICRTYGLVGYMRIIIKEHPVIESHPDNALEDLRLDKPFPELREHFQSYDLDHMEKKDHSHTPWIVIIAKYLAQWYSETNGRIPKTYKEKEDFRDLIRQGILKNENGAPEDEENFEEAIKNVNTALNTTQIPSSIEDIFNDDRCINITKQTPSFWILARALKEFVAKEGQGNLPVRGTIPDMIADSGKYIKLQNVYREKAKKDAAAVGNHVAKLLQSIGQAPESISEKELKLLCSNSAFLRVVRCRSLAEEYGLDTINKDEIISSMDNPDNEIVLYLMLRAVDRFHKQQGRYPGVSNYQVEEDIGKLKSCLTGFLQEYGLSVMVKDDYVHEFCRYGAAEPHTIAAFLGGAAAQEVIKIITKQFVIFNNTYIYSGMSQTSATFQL
proCasp3 act: activates human procaspase-3; P42574; recombinant procaspase-3 D3A, Ac-DEVD-pNA absorbance 405 nm; activation, % at 8.5 µM; 330,000 tested, 0.11% active; AID 463141;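 active = activation above the mean of all tested compounds plus 3 SD, cut at about 21% in these data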
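assay system = Procaspase-3 D3A mutant | signal = absorbance at 405 nm, 0 and 120 min | times = 1 h preincubation plus 2 h reaction at 25 °C | repeats = single replicate | read-out = % activation between DMSO and enzyme-spiked controls | medium = Zinc-free HEPES saline buffer with Triton X-100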
GAA30 FXN cntr: counter-screen for GAA850 frataxin promoter activators: GAA30 promoter activation; shares compounds with GAA850 FXN act; HEK293 lucGAA30 FXN promoter luciferase, 24 h; DMSO = 0%, 5 µM ipriflavone = 100%; activation, % at 6 µM; 1,900 tested, 66% active; AID 588350;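 active = mean activation above the mean of solvent-only control wells plus 3 SD, cut at about 22% in these data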;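 also: counterscreen of GAA850 promoter hits where activity marks nonselective or luminescence artifacts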
GAA850 confirm: GAA850 FXN promoter activation confirmation | shares compounds with GAA850 FXN act | HEK293 lucGAA850 FXN promoter luciferase reporter, 24 h; 100% = activation by SAHA | activation, % at 6 µM | 1,900 tested, 86% active | AID 588351;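 active = mean activation above a set limit taken from the primary screen, cut at about 8% in these data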
Large screens that a line does not name were inactive (follow-up assays come after a bar, where shown).

CCn1c(SCc2nc3ccccc3s2)nc2cc(S(=O)(=O)N3CCOCC3)ccc21	GAA850 FXN act 11.7 | GAA30 FXN cntr 81.0 | GAA850 confirm 33.3
Cc1nc(N2N=C(c3ccc(Cl)cc3)CC2c2ccco2)sc1C(=O)N(C)C (stereo not drawn)	GAA850 FXN act 10.7 (not shown: Neddyl block) | GAA30 FXN cntr 26.5 | GAA850 confirm 21.9
CC(=O)Nc1ccc(-c2ccnc3c2CC(C)(C(=O)NCc2ccc(F)c(F)c2)O3)cc1 (stereo not drawn)	none (no result: Calb FLC, HIF act, procasp7 counter, proCasp3 act)
O=C1c2ccccc2-c2onc3ccc(Oc4ccccc4)c1c23	GAA850 FXN act 32 | GAA30 FXN cntr 51 | GAA850 confirm 40
O=C(NCc1cccc(Cl)c1)c1cccc2c(-c3cccnc3)coc12	none (no result: Calb FLC, HIF act, procasp7 counter, proCasp3 act)
CC(=O)Nc1ccc(N(CC(O)Cn2c3ccccc3c3ccccc32)S(=O)(=O)c2ccc(C)cc2)cc1 (stereo not drawn)	GAA850 FXN act 16 | GAA30 FXN cntr inactive | GAA850 confirm 12
Cc1ccc(NC(=O)CSCC(=O)Nc2cc(S(=O)(=O)N3CCOCC3)ccc2OC(C)C)cc1	none (no result: Calb FLC, HIF act, procasp7 counter, proCasp3 act)
COCCNC(=O)C1(C)CCCN(CCSc2ccccc2)C1 (stereo not drawn)	none (no result: Calb FLC, HIF act, procasp7 counter, proCasp3 act)
Cc1ccc(NC(=O)C2Cc3ccccc3C(=O)O2)cc1 (stereo not drawn)	GAA850 FXN act 8.3 (no result: HIF act) | GAA30 FXN cntr 86 | GAA850 confirm 33
Cn1c(=O)c2cc(NC(=O)NCc3ccccc3)ccc2n1C/C=C/c1ccccc1	none (not shown: Calb FLC, HIF act, procasp7 counter, Neddyl block, proCasp3 act)
COC(=O)[C@@]1(C)[C@H]2C(=O)N(Cc3ccccc3)C(=O)[C@H]2[C@H]2CN=C(SCc3ccccc3)N21	GAA850 FXN act 15.7 (no result: Calb FLC, HIF act) | GAA30 FXN cntr 33.3 | GAA850 confirm 15.5
O=C(O)C(=O)/C(=C\c1cccc(Cl)c1)c1ccc2ccccc2n1	none (not shown: Neddyl block)
CC1CCN(C(=O)CN2C(=O)C(=O)c3ccccc32)CC1	GAA850 FXN act 13.2 | GAA30 FXN cntr 22.5 | GAA850 confirm 8.3
Cc1ccc([N+](=O)[O-])cc1-c1ccc(/C=C(\C#N)c2[nH]nc(N)c2C#N)o1	GAA850 FXN act 8.7 (no result: Calb FLC, HIF act) | GAA30 FXN cntr 47.9 | GAA850 confirm 20.4
COc1ccnc(NCc2ccc(Cl)cc2)c1C#N	GAA850 FXN act 10.4 | GAA30 FXN cntr 54.7 | GAA850 confirm 20.1
Cc1ccc(-c2noc(C3CCCN(C(=O)c4ccccc4)C3)n2)o1 (stereo not drawn)	GAA850 FXN act 7.7 | GAA30 FXN cntr 107 | GAA850 confirm 30
O=C1[C@H]2[C@@H](c3ccc(F)cc3)N3C(=O)N(c4ccc(Br)cc4)C(=O)[C@@]3(Cc3ccccc3)[C@H]2C(=O)N1C1CCCCC1	GAA850 FXN act 9.1 | GAA30 FXN cntr inactive | GAA850 confirm inactive
Cc1ccc(OCc2cc(C(=O)N3CC4C[C@@H]5CC3C[C@H](C4)C5)no2)cc1C	GAA850 FXN act 9.0 | GAA30 FXN cntr 97.2 | GAA850 confirm 30.8
C=CCOc1ccc(Cl)cc1-c1noc(-c2csc([C@H]3C[C@H](O)[C@@H](CO)O3)n2)n1	none (no result: Calb FLC, HIF act, procasp7 counter, proCasp3 act)
O=C1[C@H]2[C@@H](c3ccc(Cl)cc3)N3C(=O)N(c4cccc(Cl)c4)C(=O)[C@@]3(Cc3ccc(Cl)cc3)[C@H]2C(=O)N1C1CCCCC1	GAA850 FXN act 9.6 | GAA30 FXN cntr 22.6 | GAA850 confirm 10.1
O=C(c1cc(-c2cccnc2)nc2ccccc12)N1CCN(S(=O)(=O)c2ccc(Cl)s2)CC1	none (no result: Calb FLC, HIF act, procasp7 counter, proCasp3 act)
CC[C@]1(C(=O)OC)[C@H]2C(=O)N(Cc3ccccc3)C(=O)[C@H]2[C@H]2CN=C(SCc3ccc(C(=O)OC)cc3)N21	GAA850 FXN act 9.5 (no result: Calb FLC, HIF act) | GAA30 FXN cntr inactive | GAA850 confirm 10.9
COc1ccc2oc(C(=O)OCC(=O)Nc3cc(S(=O)(=O)N4CCOCC4)ccc3C)c(C)c2c1	none
CCS(=O)(=O)c1ncc(Cl)c(C(=O)Nc2ccc(C)cc2)n1	GAA850 FXN act 19 | GAA30 FXN cntr inactive | GAA850 confirm inactive
COc1ccc(CCN2CC(C(=O)N(C)CC(=O)Nc3ccc(F)c(F)c3F)CC2=O)cc1OC (stereo not drawn)	none (no result: Calb FLC, HIF act, procasp7 counter, proCasp3 act)
CCOC(=O)N1CCN(C(=O)C2CCCN(c3ncnc4c3nc3n4CCCCC3)C2)CC1 (stereo not drawn)	none
COc1ccc(S(=O)(=O)N2CCCC2)cc1OC	none
CC(C(N)=O)N1c2cccc3cccc(c23)S1(=O)=O (stereo not drawn)	none
COc1ccc(C(C)=NNS(=O)(=O)c2ccc(C)cc2)cc1OC	none (no result: Calb FLC, HIF act, procasp7 counter, proCasp3 act)
O=C(/C=C/c1ccccc1Cl)c1ccccc(=O)c1O	none
c1ccc(-n2cnnc2SCc2nc3ccccc3s2)cc1	GAA850 FXN act 7.8 | GAA30 FXN cntr 93.7 | GAA850 confirm 26.4
Cc1cc(C)n(C(C)Sc2ccccc2)n1 (stereo not drawn)	none
CCNC(=S)N(Cc1cccs1)Cc1cc2cc(OCC)ccc2[nH]c1=O	none

Bioassay records (PubChem)
